In ChEMBL document CHEMBL1133721, “Antitumor polycyclic acridines. 7. Synthesis and biological properties of DNA affinic tetra- and pentacyclic acridines” (J Med Chem, 2000):

How the values were obtained:
Type in all cases: functional, cell-based
Settings in all cases: Homo sapiens
ZR-75-1 = test: Inhibitory activity against ZR-75-1 cell line using MTT assay (ER+,pgr+,mutant p53)
Outline: (§1)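 Cells were grown in RPMI 1640 with 2 mM L-glutamine, penicillin/streptomycin and 10% heat-inactivated FCS. Drugs were taken from 10 mM DMSO stocks. Viability was read by MTT at 0.4 mg/mL final for 4 h at 37 °C, with formazan dissolved in DMSO plus glycine buffer and read at 550 nm. IC50 is the concentration halving absorbance versus untreated controls, taken from dose-response curves.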

MCF7 [1] = test: Inhibitory activity against MCF-7 wt cell line using MTT assay (ER+,pgR+,wildtype p53); outline: as §1
A549 = test: Inhibitory activity against A549 cell line using MTT assay(Wild type p53); outline: as §1
SK-BR-3 = test: Inhibitory activity against SKBR-3 cell line using MTT assay (ER-amplified erB2,mutant p53); outline: as §1
MDA-MB-231 = test: Inhibitory activity against MDA-231 cell line using MTT assay (ER-,EGFR+,mutant p53); outline: as §1
NCI-H460 [2] = test: Inhibitory activity against NCI-H460 cell line using MTT assay
Outline: (§2)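 This is a 7-day MTT assay in RPMI 1640 with 2 mM L-glutamine, antibiotics and 10% heat-inactivated FCS. The H460pv8/eto variant was kept in 1 µM etoposide. MTT was used at 0.4 mg/mL final for 4 h at 37 °C, and formazan was dissolved in DMSO/glycine buffer and read at 550 nm. IC50 is the 50% absorbance reduction versus untreated controls, from dose-response curves.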

NCI-H226 [3] = test: Inhibitory activity against NCI-H226 cell line using MTT assay(mutant p53); outline: as §1
NCI/ADR-RES = test: Inhibitory activity against MCF-7/adr cell line using MTT assay; outline: as §1
NCI-H460 [4] = test: Inhibitory activity against H460pv8 cell line using MTT assay; outline: as §2
T47D = test: Inhibitory activity against T47D cell line using MTT assay (ER+,mutant p53); outline: as §1
NCI-H460 [5] = test: (§3) Inhibitory activity against NCI-H460 cell line using MTT assay(Wild type p53); outline: as §1
MDA-MB-468 = test: Inhibitory activity against MDA-468 cell line using MTT assay (ER-, amplified EGFR, mutant p53); outline: as §1
MCF7 [6] = test: Inhibitory activity against MCF7wt cell line using MTT assay; outline: as §1
F460pv8/eto = test: Inhibitory activity against […] using MTT assay; outline: as §2
NCI-H647 = test: Inhibitory activity against NCI-H647 cell line using MTT assay(mutant p53); outline: as §1
NCI-H322M = test: (§4) Inhibitory activity against NCI-H322 cell line using MTT assay(mutant p53); outline: as §1
NCI-H358 [7] = test: (§5) Inhibitory activity against NCI-H358 cell line using MTT assay(mutant p53); outline: as §1
NCI-H460 [8] = test: as §4
Outline: (§6)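 Human NSCLC lines grown in RPMI 1640 with 2 mM L-glutamine, penicillin/streptomycin and 10% heat-inactivated FCS. Drugs were taken from 10 mM DMSO stocks. Cells were exposed for 7 days, then given MTT at 0.4 mg/mL final for 4 h at 37 °C. Formazan was dissolved in DMSO/glycine buffer and read at 550 nm. IC50 is the 50% absorbance drop versus untreated controls, read from dose-response curves.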

NCI-H226 [9] = test: as §5; outline: as §6
NCI-H358 [10] = test: as §3; outline: as §6

Compound | IC50 (ZR-75-1) [nM] | IC50 (MCF7 [1]) [nM] | IC50 (A549) [nM] | IC50 (SK-BR-3) [nM] | IC50 (MDA-MB-231) [nM] | IC50 (NCI-H460 [2]) [nM] | IC50 (NCI-H226 [3]) [nM] | IC50 (NCI/ADR-RES) [nM] | IC50 (NCI-H460 [4]) [nM] | IC50 (T47D) [nM] | IC50 (NCI-H460 [5]) [nM] | IC50 (MDA-MB-468) [nM] | IC50 (MCF7 [6]) [nM] | IC50 (F460pv8/eto) [nM] | IC50 (NCI-H647) [nM] | IC50 (NCI-H322M) [nM] | IC50 (NCI-H358 [7]) [nM] | IC50 (NCI-H460 [8]) [nM] | IC50 (NCI-H226 [9]) [nM] | IC50 (NCI-H358 [10]) [nM]
Nc1ccc2c(c1)Nc1c3ccccc3nc3cccc-2c13 | 30 | 50 | 80 | 20 | 230 | 70 | 170 | 355 | 50 | 270 | 70 | 40 | 50 | 120 | 80 | 140 | 400 |  |  | 
c1ccc2c(c1)Nc1cccc3cc4[n+](c-2c13)CCC4 | 170 | 150 | 160 | 120 | 190 | 180 | 220 | 165 | 130 | 160 | 180 | 180 | 150 | 100 | 120 | 170 | 110 |  |  | 
N#CCCCc1cnc2c3c(cccc13)Nc1ccccc1-2 | 720 | 270 | 2570 | 420 | 960 | 2560 | 2720 | 610 | 2060 | 1310 | 2560 | 320 | 270 | 1090 | 2920 | 2270 | 2380 |  |  | 
O=[N+]([O-])c1ccc2c(c1)Nc1c3ccccc3nc3cccc-2c13 | 30 | 550 | > 10000 | 120 | > 10000 |  | > 10000 |  |  | > 10000 |  | 40 |  |  | 950 |  |  | > 10000 | 9500 | > 10000
COc1cc(NS(C)(=O)=O)ccc1Nc1c2ccccc2nc2ccccc12 [AMSACRINE] | 180 | 75 | 30 | 60 | 140 | 60 | 1010 | 1160 | 200 | 220 | 60 | 490 | 75 | 40 | 70 | 210 | 150 |  |  | 
N#CCCCc1cc2cccc3c2c(n1)-c1ccccc1N3 | 2700 | 3790 | 1330 | 3450 | 2050 | 1170 | 1210 |  | 1120 | 3590 | 1170 | 1870 |  |  | 1680 | 1530 | 2010 |  |  | 
Clc1ccc2c(c1)-c1cccc3nc4ccccc4c(c13)N2 | 5590 | 1670 | 7100 | 1030 | 5450 | 3900 | > 10000 | 6310 | 3770 | 5550 | 3900 | 310 | 1670 | 6470 | 5300 | > 10000 | 6030 |  |  | 
c1ccc2c(c1)Nc1c3ccccc3nc3cccc-2c13 | 850 | 270 | 490 | 150 | 540 | 520 | 750 | 630 | 320 | 690 | 520 | 90 | 270 | 340 | 540 | 490 | 460 |  |  | 
COc1cccc2c1C(=O)c1c(O)c3c(c(O)c1C2=O)C[C@@](O)(C(=O)CO)C[C@@H]3O[C@H]1C[C@H](N)[C@H](O)[C@H](C)O1 [DOXORUBICIN] | 9 | 1 | 4 | 20 | 6 | 10 | 8 |  | 4 | 7 | 10 | 5 |  | 20 | < 1 | 30 | 130 |  |  | 
COc1cc([C@@H]2c3cc4c(cc3[C@@H](O[C@@H]3O[C@@H]5CO[C@@H](C)O[C@H]5[C@H](O)[C@H]3O)[C@H]3COC(=O)[C@H]23)OCO4)cc(OC)c1O [ETOPOSIDE] | 240 | 85 | 160 | 300 | 150 | 100 | 240 |  | 390 | 160 | 100 | 600 |  | 740 | 80 | 1590 | 1500 |  |  | 
c1ccc2c(c1)Nc1cccc3ccnc-2c13 | 1550 | 830 | 2140 | 580 | 1730 | 2060 | 2340 |  | 1100 | 2100 | 2060 | 1370 |  | 1070 | 2200 | 1860 | 1420 |  |  | 
Cc1ccc2c(c1)-c1cccc3nc4ccccc4c(c13)N2 | 390 | 180 | 810 | 450 | 550 | 710 | 1220 | 1210 | 490 | 2130 | 710 | 170 | 180 | 490 | 800 | 840 | 600 |  |  | 
